From ChEMBL document CHEMBL1126803, “Stereospecific and selective 5-HT2 antagonism in a series of 5-substituted trans-1-piperazino-3-phenylindans” (J Med Chem, 1993)
“And” between values parts separate entries of the source, which are not always exact repeats. Equal values may be shown once.

What was measured:
[1] = target: T1, Adrenergic receptor alpha-1 (Rattus norvegicus, UniProt P15823+P23944+P43140); assay: Displacement of [3H]prazosin from alpha-1 adrenoceptors in whole rat brain membranes; assay type: cell membranes
T1 sequence (P15823 whole entry): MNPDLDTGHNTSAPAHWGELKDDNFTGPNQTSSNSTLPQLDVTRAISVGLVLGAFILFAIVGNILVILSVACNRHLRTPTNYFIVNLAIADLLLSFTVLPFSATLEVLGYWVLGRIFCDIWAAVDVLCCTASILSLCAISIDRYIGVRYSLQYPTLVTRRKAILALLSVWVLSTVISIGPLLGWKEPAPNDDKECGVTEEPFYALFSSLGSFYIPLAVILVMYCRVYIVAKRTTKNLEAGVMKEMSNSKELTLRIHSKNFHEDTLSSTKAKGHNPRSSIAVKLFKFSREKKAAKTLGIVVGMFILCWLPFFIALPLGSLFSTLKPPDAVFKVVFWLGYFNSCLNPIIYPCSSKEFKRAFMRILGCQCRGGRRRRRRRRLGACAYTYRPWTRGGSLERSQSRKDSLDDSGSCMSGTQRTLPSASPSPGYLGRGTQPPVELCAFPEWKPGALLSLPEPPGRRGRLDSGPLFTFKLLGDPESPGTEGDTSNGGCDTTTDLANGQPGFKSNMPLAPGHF
T1 sequence (P23944 whole entry): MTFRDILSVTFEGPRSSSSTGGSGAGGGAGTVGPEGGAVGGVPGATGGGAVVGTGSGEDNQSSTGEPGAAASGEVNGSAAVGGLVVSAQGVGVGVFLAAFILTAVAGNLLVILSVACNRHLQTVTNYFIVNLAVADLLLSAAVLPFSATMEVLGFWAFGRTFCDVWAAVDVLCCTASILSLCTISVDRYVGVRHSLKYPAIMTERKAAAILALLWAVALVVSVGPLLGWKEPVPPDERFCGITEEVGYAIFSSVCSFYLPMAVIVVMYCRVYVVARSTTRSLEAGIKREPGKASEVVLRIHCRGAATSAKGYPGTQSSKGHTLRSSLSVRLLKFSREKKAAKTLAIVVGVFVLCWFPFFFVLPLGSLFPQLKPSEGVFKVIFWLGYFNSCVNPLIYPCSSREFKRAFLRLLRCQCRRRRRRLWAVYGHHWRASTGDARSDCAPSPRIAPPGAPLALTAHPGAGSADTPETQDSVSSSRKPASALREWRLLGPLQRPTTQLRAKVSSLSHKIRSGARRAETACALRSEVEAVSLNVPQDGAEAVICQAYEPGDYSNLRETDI
T1 sequence (P43140 whole entry): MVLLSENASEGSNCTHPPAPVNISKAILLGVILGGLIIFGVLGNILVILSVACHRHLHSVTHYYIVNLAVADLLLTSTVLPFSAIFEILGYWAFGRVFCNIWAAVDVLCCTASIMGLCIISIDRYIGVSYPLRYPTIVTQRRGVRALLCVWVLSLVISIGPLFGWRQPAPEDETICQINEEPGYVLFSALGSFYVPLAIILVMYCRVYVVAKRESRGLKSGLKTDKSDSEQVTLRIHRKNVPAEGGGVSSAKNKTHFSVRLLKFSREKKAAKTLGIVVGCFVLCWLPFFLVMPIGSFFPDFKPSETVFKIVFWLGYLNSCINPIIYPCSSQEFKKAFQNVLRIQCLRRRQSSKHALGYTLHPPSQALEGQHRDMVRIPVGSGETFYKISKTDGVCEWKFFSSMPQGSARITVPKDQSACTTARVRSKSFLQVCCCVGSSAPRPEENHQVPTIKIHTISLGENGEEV
Summary of the method: (§1)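 Radioligand displacement from rat brain membranes: 3H-ketanserin on cortical membranes (5-HT2), 3H-prazosin on whole brain membranes (alpha1), 3H-spiperone on striatal membranes (D2). Two full concentration-effect curves per compound, each with five test drug concentrations in triplicate spanning three decades. IC50 estimated from curves on a log-concentration scale. Outliers beyond 3 times the sd-ratio were discarded after extra determinations.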

Rattus norvegicus [2] = species: Rattus norvegicus; assay: Tested for inhibition of quipazine-induced head twitches in rats after 2 hours of pretreatment; assay type: functional
Summary of the method: (§2)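 Test drug was given sc or po to rats 2 or 24 h before quipazine (15 µmol/kg, sc). Head twitches were counted 30-40 min after quipazine, at least four animals per dose. Counts were expressed as percent of a quipazine-only control group.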

Rattus norvegicus [3] = species: Rattus norvegicus; assay: Tested for inhibition of quipazine-induced head twitches in rats after 24 hours of pretreatment; assay type: functional; summary of the method: as §2
[4] = target: Serotonin 2 (5-HT2) receptor (Rattus norvegicus, UniProt P30994+P08909+P14842); assay: Displacement of [3H]ketanserin from 5-hydroxytryptamine 2 receptor in rat cortical membranes; assay type: cell membranes, Membrane; summary of the method: as §1
Rattus norvegicus [5] = species: Rattus norvegicus; assay: Tested for inhibition of pergolide-induced rotation in 6-OH-DA-lesioned rats after 2 hr; assay type: functional
Summary of the method: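 Unilateral 6-OHDA-lesioned rats were given test drug sc 2 h before pergolide (0.05 µmol/kg, sc), which induces contralateral circling. Each dose's effect was expressed as percent of the mean of control sessions held 1 week before and 1 week after the test session in the same rat. At least four rats per dose; ED50 by log-probit analysis.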

D(2) dopamine receptor = D(2) dopamine receptor (Rattus norvegicus, UniProt P61169); assay: Displacement of [3H]spiperone from dopamine D2 receptors in rat striatal membranes; assay type: cell membranes, Membrane; summary of the method: as §1
Rattus norvegicus [6] = species: Rattus norvegicus; assay: Tested for inhibition of quipazine-induced head twitches after 24 hours of pretreatment; assay type: functional; summary of the method: as §2
Rattus norvegicus [7] = species: Rattus norvegicus; assay: Inhibition of quipazine-induced head twitches in rats after 2 hrs of pretreatment; assay type: functional; summary of the method: as §2
Rattus norvegicus [8] = species: Rattus norvegicus; assay: Tested for inhibition of norepinephrine uptake in rat brain membranes; assay type: functional, Membrane
Rattus norvegicus [9] = species: Rattus norvegicus; assay: Tested for inhibition of dopamine uptake in rat brain membranes; assay type: functional, Membrane
[10] = Rattus norvegicus, read-out: ED50

Chain of D(2) dopamine receptor (P61169 whole entry): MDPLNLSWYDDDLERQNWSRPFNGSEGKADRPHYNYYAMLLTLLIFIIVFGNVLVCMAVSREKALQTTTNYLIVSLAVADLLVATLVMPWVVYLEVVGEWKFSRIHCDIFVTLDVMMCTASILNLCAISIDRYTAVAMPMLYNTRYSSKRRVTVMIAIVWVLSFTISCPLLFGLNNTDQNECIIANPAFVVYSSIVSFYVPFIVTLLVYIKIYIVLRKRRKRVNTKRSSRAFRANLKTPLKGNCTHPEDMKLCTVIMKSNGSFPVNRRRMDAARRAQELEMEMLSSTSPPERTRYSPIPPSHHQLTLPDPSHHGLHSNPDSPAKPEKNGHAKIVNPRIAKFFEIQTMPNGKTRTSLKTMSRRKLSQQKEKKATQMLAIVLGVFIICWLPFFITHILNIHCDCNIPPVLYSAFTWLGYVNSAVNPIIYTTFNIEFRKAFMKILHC

IC50 [1]	IC50 [4]	IC50 (D(2) dopamine receptor)	IC50 (Rattus norvegicus [8])	IC50 (Rattus norvegicus [9])	Compound	ED50 (Rattus norvegicus [2])	ED50 (Rattus norvegicus [3])	ED50 (Rattus norvegicus [5])	ED50 (Rattus norvegicus [6])	ED50 (Rattus norvegicus [7]; [10])	ED50 (Rattus norvegicus [7])
0.052 µM	0.0015 µM				Fc1ccc(C2CC(N3CCN(CCN4CCNC4=S)CC3)c3ccc(Cl)cc32)cc1.O=C(O)/C=C\C(=O)O (configuration not stated)	0.077 µmol/kg	1.4 µmol/kg	> 14 µmol/kg			
0.11 µM	0.0015 µM	0.23 µM			Fc1ccc(C2CC(N3CCN(CCN4CCN=C4S)CC3)c3ccc(F)cc32)cc1.O=C(O)/C=C\C(=O)O.O=C(O)/C=C\C(=O)O (configuration not stated)			> 15 µmol/kg	0.62 µmol/kg	0.12 µmol/kg	
0.072 µM	0.012 µM	0.33 µM			Cl.Cl.OCCN1CCN(C2CC(c3ccc(F)cc3)c3cc(F)ccc32)CC1 (single isomer, unassigned; (+))						0.33 µM/kg
0.043 µM	0.00095 µM	0.14 µM			Cl.Cl.Fc1ccc(C2CC(N3CCN(CCN4CCCNC4=S)CC3)c3ccc(F)cc32)cc1 (single isomer, unassigned; (+))			> 37 µmol/kg	0.011 µmol/kg	0.017 µmol/kg	
0.041 µM	0.0011 µM	0.28 µM			O=C(O)/C=C\C(=O)O.O=C(O)/C=C\C(=O)O.O=C1NCCCN1CCN1CCN(C2CC(c3ccc(F)cc3)c3cc(F)ccc32)CC1 (single isomer, unassigned; (+))			> 15 µmol/kg			0.029 µM/kg and 0.07 µM/kg
2.5 µM	0.23 µM	6.3 µM			Cl.Cl.OCCN1CCN(C2CC(c3ccc(F)cc3)c3cc(Cl)ccc32)CC1 (single isomer, unassigned; (+))						>2.8 µM/kg
0.062 µM	0.0013 µM	0.094 µM			O=C(O)/C=C\C(=O)O.O=C(O)/C=C\C(=O)O.O=C1NCCCN1CCN1CCN(C2CC(c3ccc(F)cc3)c3cc(Cl)ccc32)CC1 (single isomer, unassigned; (-))		0.072 µmol/kg	> 15 µmol/kg		0.11 µmol/kg	
0.21 µM	0.0011 µM	0.2 µM	2.9 µM	1.9 µM	CC(C)N1CCN(CCN2CCN(C3CC(c4ccc(F)cc4)c4cc(Cl)ccc43)CC2)C1=O.O=C(O)/C=C\C(=O)O.O=C(O)/C=C\C(=O)O (single isomer, unassigned; (-))			> 14 µmol/kg			
0.21 µM	0.011 µM	0.37 µM			Cl.Cl.OCCN1CCN(C2CC(c3ccc(F)cc3)c3cc(Cl)ccc32)CC1 (single isomer, unassigned; (-))						0.86 µM/kg
0.34 µM	0.075 µM	1.3 µM	0.05 µM	0.07 µM	CC(C)N1CCN(CCN2CCN(C3CC(c4ccc(F)cc4)c4cc(Cl)ccc43)CC2)C1=O.O=C(O)/C=C\C(=O)O.O=C(O)/C=C\C(=O)O (stereo in doubt; (+)-20)						>7 µM/kg
1.1 µM	0.5 µM	22 µM			Cl.Cl.OCCN1CCN(C2CC(c3ccc(F)cc3)c3cc(F)ccc32)CC1 (stereo in doubt; (-)-13)						>2.8 µM/kg
0.067 µM	0.00075 µM	0.033 µM			Cl.Cl.Fc1ccc(C2CC(N3CCN(CCN4CCCNC4=S)CC3)c3ccc(Cl)cc32)cc1 (stereo in doubt; (-)-39)			> 18 µmol/kg	0.021 µmol/kg	0.041 µmol/kg	
0.0026 µM					O=C1NCCN1CCN1CCN([C@@H]2C[C@@H](c3ccc(F)cc3)c3ccccc32)CC1 [IRINDALONE]			7.4 µmol/kg	0.75 µmol/kg	0.58 µmol/kg	
					Cc1nc2sccn2c(=O)c1CCN1CCC(=C(c2ccc(F)cc2)c2ccc(F)cc2)CC1 [RITANSERIN]			> 21 µmol/kg			
